Data reported in ChEMBL document CHEMBL1131453, “Design of N-acylprolyltyrosine "tripeptoid" analogues of neurotensin as potential atypical antipsychotic agents” (J Med Chem, 1998).
Peptide text beside a SMILES is read from it. * marks the point of attachment. Nonanoyl = CCCCCCCCC(=O)*; Hexanoyl = CCCCCC(=O)*; Pentanoyl = CCCCC(=O)*

System: Mus musculus
Assay: Compound was tested in vivo for its ability to antagonize apomorphine-induced climbing response in mice upon intraperitoneal administration
Format: functional
Details: ip
In short: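 C57BL/6 male mice, 22–25 g, adapted 1 h in wire mesh cages. Compound in saline with 3% Tween 80 given ip 15 min before apomorphine 5.0 mg/kg sc (in saline with 0.1% ascorbic acid). Climbing scored 0–4 every 2 min, 30 readings, from 15 min after apomorphine. Totals are expressed as % of vehicle control. ED50 with 95% confidence limits by log-dose linear regression, 8–16 mice per dose.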
`NC(=O)[C@H](Cc1ccc(O)cc1)NC(=O)[C@@H]1CCCN1` gave an ED50 of 3.4 mg/kg. For `NC(=O)[C@H](Cc1ccc(O)cc1)NC(=O)[C@H]1CCCN1`, the ED50 was 3.6 mg/kg. Work on `O=C(CCCN1CCC(O)(c2ccc(Cl)cc2)CC1)c1ccc(F)cc1` [HALOPERIDOL] yielded an ED50 of 0.1 mg/kg. In the case of `CCCCCC(=O)N1CCC[C@H]1C(=O)N[C@@H](Cc1ccc(O)cc1)C(N)=O` (Hexanoyl-Pro-Tyr-NH2), the ED50 is reported as 0.5 mg/kg. In the case of `CC(C)(C)OC(=O)N1CCC[C@H]1C(=O)N[C@@H](Cc1ccc(O)cc1)C(N)=O`, the ED50 is reported as 2.5 mg/kg. In the case of `NC(=O)[C@@H](Cc1ccc(O)cc1)NC(=O)[C@@H]1CCCN1C(=O)Cc1ccccc1`, the ED50 is reported as > 8 mg/kg. For `NC(=O)[C@@H](Cc1ccc(O)cc1)NC(=O)[C@@H]1CCCN1`, the ED50 was > 16 mg/kg. Work on `CC(C)(C)OC(=O)N1CCC[C@@H]1C(=O)N[C@@H](Cc1ccc(O)cc1)C(N)=O` yielded an ED50 of 0.4 mg/kg. Compound `CCCCC(=O)N1CCC[C@H]1C(=O)N[C@@H](Cc1ccc(O)cc1)C(N)=O` (Pentanoyl-Pro-Tyr-NH2) has an ED50 of 3.2 mg/kg. Work on `NC(=O)[C@H](Cc1ccc(O)cc1)NC(=O)[C@H]1CCCN1C(=O)Cc1ccccc1` yielded an ED50 of 4.9 mg/kg. Work on `CCN1CCC[C@H]1CNC(=O)c1cc(S(N)(=O)=O)ccc1OC` [LEVOSULPIRIDE] yielded an ED50 of 17.5 mg/kg. `CCN1CCC[C@H]1CNC(=O)c1c(OC)ccc(Br)c1OC` [REMOXIPRIDE] gave an ED50 of 1.2 mg/kg. Compound `CCCCCCCCC(=O)N1CCC[C@H]1C(=O)N[C@@H](Cc1ccc(O)cc1)C(N)=O` (Nonanoyl-Pro-Tyr-NH2) has an ED50 of 0.5 mg/kg. In the case of `NC(=O)[C@H](Cc1ccc(O)cc1)NC(=O)[C@@H]1CCCN1C(=O)Cc1ccccc1`, the ED50 is reported as 2.2 mg/kg.

System: Rattus norvegicus
Assay: Compound was tested in vivo for its ability to antagonize extrapolatory behavior impairment induced by DOPA in rats upon intraperitoneal administration
Format: functional
Details: ip
In short: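 Outbred albino male rats, 180–200 g, placed in a water-plunged cylinder (22 °C) and must dive under its edge within 2 min; non-escapers discarded. A day later, Madopar (100 mg/kg L-DOPA + 25 mg/kg benserazide in 3% Tween 80) is given ip 60 min before testing. Compound in saline + 3% Tween 80 is given ip 10 min before Madopar. Successful escapes are recorded. ED50 with 95% confidence limits by linear regression, eight rats per dose.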
Compound `NC(=O)[C@H](Cc1ccc(O)cc1)NC(=O)[C@@H]1CCCN1` has an ED50 of 1.6 mg/kg. Work on `O=C(CCCN1CCC(O)(c2ccc(Cl)cc2)CC1)c1ccc(F)cc1` [HALOPERIDOL] yielded an ED50 of 0.14 mg/kg. Compound `CCCCCC(=O)N1CCC[C@H]1C(=O)N[C@@H](Cc1ccc(O)cc1)C(N)=O` (Hexanoyl-Pro-Tyr-NH2) has an ED50 of 0.4 mg/kg. With `CCN1CCC[C@H]1CNC(=O)c1cc(S(N)(=O)=O)ccc1OC` [LEVOSULPIRIDE] the ED50 was 16.5 mg/kg. `CN1CCN(C2=Nc3cc(Cl)ccc3Nc3ccccc32)CC1` [CLOZAPINE] gave an ED50 of 20 mg/kg. With `CCN1CCC[C@H]1CNC(=O)c1c(OC)ccc(Br)c1OC` [REMOXIPRIDE] the ED50 was 0.31 mg/kg. With `NC(=O)[C@H](Cc1ccc(O)cc1)NC(=O)[C@@H]1CCCN1C(=O)Cc1ccccc1` the ED50 was 1.5 mg/kg.

System: Rattus norvegicus
Assay: Compound was tested in vivo for its ability to induce catalepsy in rats upon intraperitoneal administration
Format: functional
Details: ip
In short: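 Adult outbred male rats, 200–250 g, dosed ip with compound in saline containing 3% Tween 80. Forepaws placed on a bar 7 cm high (Morpurgo apparatus) at 0.5, 1.0, 1.5 and 2 h. Bar time scored 0–3, tested twice per session at 2-min intervals. Scores are given as percent of the maximal cumulative score (15).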
In the case of `NC(=O)[C@H](Cc1ccc(O)cc1)NC(=O)[C@@H]1CCCN1`, the ED50 is reported as > 500 mg/kg. In the case of `O=C(CCCN1CCC(O)(c2ccc(Cl)cc2)CC1)c1ccc(F)cc1` [HALOPERIDOL], the ED50 is reported as 0.5 mg/kg. In the case of `CCCCCC(=O)N1CCC[C@H]1C(=O)N[C@@H](Cc1ccc(O)cc1)C(N)=O` (Hexanoyl-Pro-Tyr-NH2), the ED50 is reported as > 500 mg/kg. For `CCN1CCC[C@H]1CNC(=O)c1cc(S(N)(=O)=O)ccc1OC` [LEVOSULPIRIDE], the ED50 was > 120 mg/kg. For `CN1CCN(C2=Nc3cc(Cl)ccc3Nc3ccccc32)CC1` [CLOZAPINE], the ED50 was > 32 mg/kg. With `CCN1CCC[C@H]1CNC(=O)c1c(OC)ccc(Br)c1OC` [REMOXIPRIDE] the ED50 was 8.7 mg/kg. In the case of `NC(=O)[C@H](Cc1ccc(O)cc1)NC(=O)[C@@H]1CCCN1C(=O)Cc1ccccc1`, the ED50 is reported as > 1000 mg/kg.

System: not listed separately
Assay: Acute toxicity on male outbred albino mice upon intraperitoneal administration
Details: mouse, in vivo, ip
In short: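 Male outbred albino mice (Moscow region), 20–25 g, housed five per cage with free food and water at 21–22 °C, 40–50% humidity, 12/12 h light/dark. Single ip injection at doses up to 500–1000 mg/kg. Surviving animals were counted 2, 24 and 48 h after injection.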
In the case of `NC(=O)[C@H](Cc1ccc(O)cc1)NC(=O)[C@@H]1CCCN1`, the LD50 is reported as > 500 mg/kg. Compound `O=C(CCCN1CCC(O)(c2ccc(Cl)cc2)CC1)c1ccc(F)cc1` [HALOPERIDOL] has an LD50 of 35 mg/kg. In the case of `CCCCCC(=O)N1CCC[C@H]1C(=O)N[C@@H](Cc1ccc(O)cc1)C(N)=O` (Hexanoyl-Pro-Tyr-NH2), the LD50 is reported as > 500 mg/kg. Compound `CCN1CCC[C@H]1CNC(=O)c1cc(S(N)(=O)=O)ccc1OC` [LEVOSULPIRIDE] has an LD50 of 250 mg/kg. Work on `CCN1CCC[C@H]1CNC(=O)c1c(OC)ccc(Br)c1OC` [REMOXIPRIDE] yielded an LD50 of 302 mg/kg. With `NC(=O)[C@H](Cc1ccc(O)cc1)NC(=O)[C@@H]1CCCN1C(=O)Cc1ccccc1` the LD50 was > 1000 mg/kg.
